Experimental data: ChEMBL document CHEMBL4431328, “Development of a Single-Chain Peptide Agonist of the Relaxin-3 Receptor Using Hydrocarbon Stapling” (J Med Chem, 2016)
Calls of active or inactive are those of the source. The calls are words filed in the database; no cut-off is given here. Where a SMILES comes first, the peptide text is derived from it. Bridges are numbered along the chain shown (N, C = ends). [ ]: non-standard residue; d: D form. S5 = C=CCCC[C@](C)(N)C(=O)O

What was measured:
[1] = target: T1, Relaxin-3 receptor 2 (Homo sapiens, UniProt Q8TDU9); assay: Displacement of Eu-INSL5 from human RXFP4 receptor expressed in CHOK1 cells by time-resolved fluorescent whole cell binding assay; format: cell-based
[2] = target: T2, Relaxin-3 receptor 1 (Homo sapiens, UniProt Q9NSD7); assay: Displacement of Eu-H3/15 from human RXFP3 receptor expressed in CHOK1 cells by time-resolved fluorescent whole cell binding assay; format: cell-based
T2 sequence (Q9NSD7 whole entry): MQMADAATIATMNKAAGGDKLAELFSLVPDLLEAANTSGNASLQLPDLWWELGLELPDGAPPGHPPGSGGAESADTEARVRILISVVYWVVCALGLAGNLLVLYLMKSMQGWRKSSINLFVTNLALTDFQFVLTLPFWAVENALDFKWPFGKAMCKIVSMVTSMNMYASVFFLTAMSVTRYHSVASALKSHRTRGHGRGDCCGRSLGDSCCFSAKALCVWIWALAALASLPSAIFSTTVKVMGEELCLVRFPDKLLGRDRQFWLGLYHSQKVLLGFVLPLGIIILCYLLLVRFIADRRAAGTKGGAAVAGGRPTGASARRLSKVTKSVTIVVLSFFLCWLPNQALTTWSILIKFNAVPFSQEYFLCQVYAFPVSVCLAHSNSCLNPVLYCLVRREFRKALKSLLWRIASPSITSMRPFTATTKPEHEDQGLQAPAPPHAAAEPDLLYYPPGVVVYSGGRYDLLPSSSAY

[3] = target: T1, Relaxin-3 receptor 2; assay: Agonist activity at human RXFP4 receptor expressed in CHOK1 cells cotransfected with beta-galactosidase assessed as inhibition of forskolin-stimulated cAMP by beta-galactosidase reporter gene assay; format: functional, cell-based
[4] = target: T3, Relaxin receptor 1 (Homo sapiens) (UniProt Q9HBX9); assay: Agonist activity at RXFP1 receptor (unknown origin) expressed in HEK-293T cells cotransfected with beta-galactosidase assessed as cAMP activation at 10 uM by beta-galactosidase reporter gene assay; format: functional, cell-based
T3 sequence (whole entry): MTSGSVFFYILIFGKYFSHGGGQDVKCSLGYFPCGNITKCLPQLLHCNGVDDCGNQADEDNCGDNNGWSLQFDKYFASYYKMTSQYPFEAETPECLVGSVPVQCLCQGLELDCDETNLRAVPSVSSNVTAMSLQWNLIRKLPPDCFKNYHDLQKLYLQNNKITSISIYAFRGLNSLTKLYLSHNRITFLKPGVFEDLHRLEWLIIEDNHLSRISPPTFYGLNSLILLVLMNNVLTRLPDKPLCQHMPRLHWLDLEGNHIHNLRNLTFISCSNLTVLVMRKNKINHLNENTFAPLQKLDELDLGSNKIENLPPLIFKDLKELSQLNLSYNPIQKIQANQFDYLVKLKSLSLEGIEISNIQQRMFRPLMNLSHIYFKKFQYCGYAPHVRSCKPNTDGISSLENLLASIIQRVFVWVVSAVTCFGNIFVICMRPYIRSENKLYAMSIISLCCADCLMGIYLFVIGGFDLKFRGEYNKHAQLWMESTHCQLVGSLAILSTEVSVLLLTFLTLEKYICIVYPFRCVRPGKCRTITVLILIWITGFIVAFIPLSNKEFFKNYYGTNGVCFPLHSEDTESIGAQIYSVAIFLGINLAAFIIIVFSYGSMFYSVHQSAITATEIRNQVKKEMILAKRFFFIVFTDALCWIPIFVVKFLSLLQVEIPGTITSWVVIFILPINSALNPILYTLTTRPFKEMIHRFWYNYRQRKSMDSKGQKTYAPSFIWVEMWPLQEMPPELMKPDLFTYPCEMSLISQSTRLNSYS
In short: (§1)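 Tested for RXFP1 activation at concentrations up to 10 µM, alongside the […] as a reference.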

[5] = target: T2, Relaxin-3 receptor 1; assay: Agonist activity at human RXFP3 receptor expressed in CHOK1 cells cotransfected with beta-galactosidase assessed as inhibition of forskolin-stimulated cAMP by beta-galactosidase reporter gene assay; format: functional, cell-based
[6] = target: T4, Relaxin receptor 1 (Homo sapiens, UniProt Q9HBX9); assay: (§2) Agonist activity at RXFP1 receptor (unknown origin) expressed in HEK-293T cells cotransfected with beta-galactosidase assessed as cAMP activation by beta-galactosidase reporter gene assay; format: functional, cell-based; in short: as §1
T4 sequence (Q9HBX9 whole entry): T3 sequence (whole entry)

[7] = Toxicity in satiated Sprague-Dawley rat assessed as behavioral changes at 1 nmol, icv during early light phase measured after 1 hr post dose under home cage condition; details: in vivo, icv_or_intrathecal
[8] = tested on: Rattus norvegicus; assay: Induction of food intake in satiated Sprague-Dawley rat at 1 nmol, icv during early light phase measured after 1 hr post dose; format: functional, organism-based
[9] = target: T2, Relaxin-3 receptor 1; assay: Agonist activity at human RXFP3 receptor expressed in CHOK1 cells assessed as ERK1/2 phosphorylation incubated for 5 mins by alphascreen surefire assay; format: cell-based
[10] = tested on: Rattus norvegicus; assay: Induction of water intake in satiated Sprague-Dawley rat at 1 nmol, icv during early light phase measured after 1 hr post dose; format: functional, organism-based
[11] = target: T3, Relaxin receptor 1 (Homo sapiens); assay: as §2; format: functional, cell-based; in short: as §1

T1 sequence (Q8TDU9 whole entry): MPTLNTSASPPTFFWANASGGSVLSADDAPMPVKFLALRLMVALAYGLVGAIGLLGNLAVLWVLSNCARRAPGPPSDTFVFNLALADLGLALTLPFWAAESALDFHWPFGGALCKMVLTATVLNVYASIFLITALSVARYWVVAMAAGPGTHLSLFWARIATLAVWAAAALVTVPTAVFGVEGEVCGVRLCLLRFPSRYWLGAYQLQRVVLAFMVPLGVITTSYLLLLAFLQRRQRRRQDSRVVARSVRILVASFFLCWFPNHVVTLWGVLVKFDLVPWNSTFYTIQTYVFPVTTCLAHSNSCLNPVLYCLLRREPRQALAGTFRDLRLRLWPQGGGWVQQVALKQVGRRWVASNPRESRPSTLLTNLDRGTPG

Structure (SMILES) | Ki [1] [nM] | Ki [2] [nM] | EC50 [3] [nM] | Activity [4] | EC50 [5] [nM] | EC50 [6] [nM] | Activity [7] | Activity [8] | EC50 [9] [nM] | Activity [10] | pEC50 [11]
CC[C@H](C)[C@@H]1NC(=O)[C@H](Cc2ccccc2)NC(=O)[C@@](C)(NC(=O)[C@H](CCCNC(=N)N)NC(=O)CNC(=O)[C@H](CO)NC(=O)[C@H](CC(C)C)NC(=O)[C@H](CCCNC(=N)N)NC(C)=O)CCC/C=C/CCC[C@@](C)(C(=O)N[C@H](C(=O)N[C@H](C(=O)N[C@@H](Cc2ccccc2)C(=O)N[C@H](C(=O)N[C@@H](CO)C(=O)NCC(=O)NCC(=O)N[C@@H](CO)C(=O)N[C@@H](CCCNC(=N)N)C(=O)N[C@@H](Cc2c[nH]c3ccccc23)C(=O)O)[C@@H](C)O)[C@@H](C)CC)C(C)C)NC(=O)[C@H](CCCNC(=N)N)NC1=O (Ac-RLSGR[S5]FIR[S5]VIFTSGGSRW-OH; staple (E) 6-10) | 123 | 107 | 120 | inactive | 5.25 | > 10000 | – | – | – | – | –
CC[C@H](C)[C@@H]1NC(=O)[C@H](Cc2ccccc2)NC(=O)[C@@](C)(NC(=O)[C@H](CCCNC(=N)N)NC(=O)CNC(=O)[C@H](CO)NC(C)=O)CCC/C=C/CCC[C@@](C)(C(=O)N[C@H](C(=O)N[C@H](C(=O)N[C@@H](Cc2ccccc2)C(=O)N[C@H](C(=O)N[C@@H](CO)C(=O)NCC(=O)NCC(=O)N[C@@H](CO)C(=O)N[C@@H](CCCNC(=N)N)C(=O)N[C@@H](Cc2c[nH]c3ccccc23)C(=O)O)[C@@H](C)O)[C@@H](C)CC)C(C)C)NC(=O)[C@H](CCCNC(=N)N)NC1=O (Ac-SGR[S5]FIR[S5]VIFTSGGSRW-OH; staple (E) 4-8) | 316 | 275 | 112 | inactive | 3.31 | – | Non-Toxic | Active | 0.12 | inactive | inactive
CC[C@H](C)[C@H](NC(=O)[C@H](Cc1ccccc1)NC(=O)[C@H](CCC(=O)O)NC(=O)[C@H](CCCNC(=N)N)NC(=O)CNC(=O)[C@H](CO)NC(C)=O)C(=O)N[C@@H](CCCNC(=N)N)C(=O)N[C@@H](CCCCN)C(=O)N[C@H](C(=O)N[C@H](C(=O)N[C@@H](Cc1ccccc1)C(=O)N[C@H](C(=O)N[C@@H](CO)C(=O)NCC(=O)NCC(=O)N[C@@H](CO)C(=O)N[C@@H](CCCNC(=N)N)C(=O)N[C@@H](Cc1c[nH]c2ccccc12)C(=O)O)[C@@H](C)O)[C@@H](C)CC)C(C)C (Ac-SGREFIRKVIFTSGGSRW-OH) | > 10000 | – | 5890 | inactive | 4570 | > 10000 | – | – | – | – | –
CC[C@H](C)[C@H](NC(=O)[C@H](Cc1ccccc1)NC(=O)[C@H](CCC(=O)O)NC(=O)[C@H](CCCNC(=N)N)NC(=O)CNC(=O)[C@H](CO)NC(C)=O)C(=O)N[C@@H](CCCNC(=N)N)C(=O)N[C@@H](C)C(=O)N[C@H](C(=O)N[C@H](C(=O)N[C@@H](Cc1ccccc1)C(=O)N[C@H](C(=O)N[C@@H](CO)C(=O)NCC(=O)NCC(=O)N[C@@H](CO)C(=O)N[C@@H](CCCNC(=N)N)C(=O)N[C@@H](Cc1c[nH]c2ccccc12)C(=O)O)[C@@H](C)O)[C@@H](C)CC)C(C)C (Ac-SGREFIRAVIFTSGGSRW-OH) | > 10000 | – | 2690 | inactive | 8710 | > 10000 | – | – | – | – | –
